For three compounds, IC50 results are on record in ChEMBL document CHEMBL2034932, “2-Anilino-4-(benzimidazol-2-yl)pyrimidines--a multikinase inhibitor scaffold with antiproliferative activity toward cancer cell lines” (Eur J Med Chem, 2012).

For experiment [1], the target named is RAC-alpha serine/threonine-protein kinase (Homo sapiens, UniProt P31749). In words: Inhibition of recombinant AKT1 using GSK3 as substrate assessed as inhibition of [33P]Phosphate incorporation into substrate after 80 mins by scintillation counting. The method, boiled down:
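Recombinant AKT1 was assayed radiometrically with [33P]-ATP (about 5×10^5 cpm/well) and GSK3(14-27) substrate at 2000 ng/50 µL. Buffer was 60 mM HEPES-NaOH pH 7.5 with 3 mM MgCl2 and 3 mM MnCl2, and compound was added in 10% DMSO. After 80 min at 30 °C the reaction was stopped with 2% phosphoric acid, washed with 0.9% NaCl and 33P incorporation counted by scintillation.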

Experiment [2] addresses Aurora kinase B (Homo sapiens, UniProt Q96GD4). In words: Inhibition of recombinant Aurora B using tetra(LRRWSLG) as substrate assessed as inhibition of [33P]Phosphate incorporation into substrate after 80 mins by scintillation counting.
The target in experiment [3] is Focal adhesion kinase 1 (Homo sapiens, UniProt Q05397). In words: Inhibition of recombinant FAK using poly(Glu,Tyr)4 as substrate assessed as inhibition of [33P]Phosphate incorporation into substrate after 80 mins by scintillation counting.
For experiment [4], the target named is Vascular endothelial growth factor receptor 2 (Homo sapiens, UniProt P35968). Description: Inhibition of recombinant VEGFR2 using poly(Glu,Tyr)4 as substrate assessed as inhibition of [33P]Phosphate incorporation into substrate after 80 mins by scintillation counting.
Experiment [5] deals with Serine/threonine-protein kinase PLK1 (Homo sapiens, UniProt P53350). Description: Inhibition of recombinant PLK1 using RBERCHKtide as substrate assessed as inhibition of [33P]Phosphate incorporation into substrate after 80 mins by scintillation counting. In outline:
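PLK1 (recombinant) was phosphorylating RBER-CHKtide at 2000 ng/50 µL with [33P]-ATP (about 5×10^5 cpm/well). Buffer was 60 mM HEPES-NaOH pH 7.5 with 3 mM MgCl2 and 3 mM MnCl2. After 80 min at 30 °C, 2% phosphoric acid stopped the reaction and wells were washed with saline. Incorporated 33P was counted, with residual activity relative to enzyme-free and inhibitor-free controls.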

Chain of Vascular endothelial growth factor receptor 2 (P35968 whole entry): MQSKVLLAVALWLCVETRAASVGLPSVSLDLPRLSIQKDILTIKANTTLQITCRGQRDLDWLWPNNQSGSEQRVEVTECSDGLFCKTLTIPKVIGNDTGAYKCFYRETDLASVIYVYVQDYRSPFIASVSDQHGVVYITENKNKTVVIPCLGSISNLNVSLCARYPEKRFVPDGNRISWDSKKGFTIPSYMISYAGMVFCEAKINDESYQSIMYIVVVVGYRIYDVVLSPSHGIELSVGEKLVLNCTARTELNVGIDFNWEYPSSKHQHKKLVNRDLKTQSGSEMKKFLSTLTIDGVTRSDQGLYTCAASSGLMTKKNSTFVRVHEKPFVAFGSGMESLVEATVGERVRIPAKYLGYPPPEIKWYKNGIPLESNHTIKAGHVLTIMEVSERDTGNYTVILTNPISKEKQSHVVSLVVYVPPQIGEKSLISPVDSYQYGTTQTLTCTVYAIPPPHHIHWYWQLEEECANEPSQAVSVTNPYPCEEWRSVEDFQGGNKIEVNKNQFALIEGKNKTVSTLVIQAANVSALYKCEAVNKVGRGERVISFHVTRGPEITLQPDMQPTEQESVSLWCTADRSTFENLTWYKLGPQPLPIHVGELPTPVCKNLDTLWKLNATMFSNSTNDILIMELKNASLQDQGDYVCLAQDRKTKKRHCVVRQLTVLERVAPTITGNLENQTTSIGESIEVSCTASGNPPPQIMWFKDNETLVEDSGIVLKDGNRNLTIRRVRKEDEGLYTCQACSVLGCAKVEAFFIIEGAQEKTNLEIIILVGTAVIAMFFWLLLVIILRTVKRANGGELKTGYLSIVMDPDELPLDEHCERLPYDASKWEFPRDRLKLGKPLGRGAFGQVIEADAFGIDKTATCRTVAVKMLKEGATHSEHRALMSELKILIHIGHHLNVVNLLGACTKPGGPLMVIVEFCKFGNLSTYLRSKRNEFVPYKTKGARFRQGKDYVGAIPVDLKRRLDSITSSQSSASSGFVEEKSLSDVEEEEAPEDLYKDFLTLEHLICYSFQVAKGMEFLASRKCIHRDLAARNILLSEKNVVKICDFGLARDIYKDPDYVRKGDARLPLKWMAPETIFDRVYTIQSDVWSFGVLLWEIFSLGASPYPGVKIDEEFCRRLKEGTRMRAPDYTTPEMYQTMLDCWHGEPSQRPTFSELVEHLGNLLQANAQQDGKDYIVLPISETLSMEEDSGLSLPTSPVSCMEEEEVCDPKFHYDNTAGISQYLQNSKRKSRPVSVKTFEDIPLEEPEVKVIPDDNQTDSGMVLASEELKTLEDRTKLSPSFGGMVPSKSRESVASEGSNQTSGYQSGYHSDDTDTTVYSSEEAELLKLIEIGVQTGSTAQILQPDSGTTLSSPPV
Chain of Focal adhesion kinase 1 (Q05397 whole entry): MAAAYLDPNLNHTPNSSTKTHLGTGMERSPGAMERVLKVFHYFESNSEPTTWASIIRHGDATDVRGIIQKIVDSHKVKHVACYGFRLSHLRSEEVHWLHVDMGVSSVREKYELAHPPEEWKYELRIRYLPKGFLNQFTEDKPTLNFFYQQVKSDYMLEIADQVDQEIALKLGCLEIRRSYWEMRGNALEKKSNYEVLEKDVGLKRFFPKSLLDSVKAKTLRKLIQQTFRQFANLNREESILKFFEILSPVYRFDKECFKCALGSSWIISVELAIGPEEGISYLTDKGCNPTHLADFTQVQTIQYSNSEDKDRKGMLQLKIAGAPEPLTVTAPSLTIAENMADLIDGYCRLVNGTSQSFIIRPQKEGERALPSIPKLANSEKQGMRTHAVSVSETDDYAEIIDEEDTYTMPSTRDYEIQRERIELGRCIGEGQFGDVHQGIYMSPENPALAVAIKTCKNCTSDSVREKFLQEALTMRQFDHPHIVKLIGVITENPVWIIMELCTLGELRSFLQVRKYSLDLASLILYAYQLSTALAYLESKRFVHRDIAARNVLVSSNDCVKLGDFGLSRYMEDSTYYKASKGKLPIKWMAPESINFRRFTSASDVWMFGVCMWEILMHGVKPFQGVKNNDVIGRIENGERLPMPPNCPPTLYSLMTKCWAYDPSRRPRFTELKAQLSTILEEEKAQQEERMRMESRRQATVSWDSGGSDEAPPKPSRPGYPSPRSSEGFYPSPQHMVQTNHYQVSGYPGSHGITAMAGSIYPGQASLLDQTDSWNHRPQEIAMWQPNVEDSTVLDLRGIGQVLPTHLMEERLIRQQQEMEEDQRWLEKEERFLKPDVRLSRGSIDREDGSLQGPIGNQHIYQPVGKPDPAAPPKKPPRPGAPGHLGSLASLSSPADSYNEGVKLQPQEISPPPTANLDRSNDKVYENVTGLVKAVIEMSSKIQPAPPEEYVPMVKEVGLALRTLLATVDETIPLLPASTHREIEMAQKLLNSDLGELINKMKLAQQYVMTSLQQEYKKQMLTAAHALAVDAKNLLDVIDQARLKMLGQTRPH
Chain of Serine/threonine-protein kinase PLK1 (P53350 whole entry): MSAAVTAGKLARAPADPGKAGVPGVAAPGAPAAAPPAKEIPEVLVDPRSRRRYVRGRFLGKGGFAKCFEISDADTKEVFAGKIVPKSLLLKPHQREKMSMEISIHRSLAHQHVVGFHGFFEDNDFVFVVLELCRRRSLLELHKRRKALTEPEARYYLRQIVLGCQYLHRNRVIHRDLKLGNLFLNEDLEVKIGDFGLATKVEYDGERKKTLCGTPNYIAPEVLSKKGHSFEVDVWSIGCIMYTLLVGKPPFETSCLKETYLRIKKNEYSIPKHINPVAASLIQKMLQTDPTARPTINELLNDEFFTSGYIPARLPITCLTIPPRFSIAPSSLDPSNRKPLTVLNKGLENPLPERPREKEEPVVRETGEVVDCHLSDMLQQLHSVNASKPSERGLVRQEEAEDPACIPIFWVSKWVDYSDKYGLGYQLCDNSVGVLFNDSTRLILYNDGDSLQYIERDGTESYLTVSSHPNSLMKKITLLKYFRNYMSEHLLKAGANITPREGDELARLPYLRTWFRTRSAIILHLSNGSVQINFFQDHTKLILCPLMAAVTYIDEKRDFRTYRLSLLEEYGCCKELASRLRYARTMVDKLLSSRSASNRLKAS
Chain of Aurora kinase B (Q96GD4 whole entry): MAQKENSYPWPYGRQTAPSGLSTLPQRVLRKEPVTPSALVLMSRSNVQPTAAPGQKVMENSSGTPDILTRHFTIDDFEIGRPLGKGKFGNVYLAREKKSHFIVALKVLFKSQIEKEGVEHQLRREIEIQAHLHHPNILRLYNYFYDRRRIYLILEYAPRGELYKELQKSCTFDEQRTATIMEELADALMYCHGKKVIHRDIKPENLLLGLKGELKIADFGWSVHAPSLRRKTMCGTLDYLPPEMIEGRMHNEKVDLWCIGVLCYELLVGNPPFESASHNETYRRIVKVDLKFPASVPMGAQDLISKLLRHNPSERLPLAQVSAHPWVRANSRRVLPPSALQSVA
Chain of RAC-alpha serine/threonine-protein kinase (P31749 whole entry): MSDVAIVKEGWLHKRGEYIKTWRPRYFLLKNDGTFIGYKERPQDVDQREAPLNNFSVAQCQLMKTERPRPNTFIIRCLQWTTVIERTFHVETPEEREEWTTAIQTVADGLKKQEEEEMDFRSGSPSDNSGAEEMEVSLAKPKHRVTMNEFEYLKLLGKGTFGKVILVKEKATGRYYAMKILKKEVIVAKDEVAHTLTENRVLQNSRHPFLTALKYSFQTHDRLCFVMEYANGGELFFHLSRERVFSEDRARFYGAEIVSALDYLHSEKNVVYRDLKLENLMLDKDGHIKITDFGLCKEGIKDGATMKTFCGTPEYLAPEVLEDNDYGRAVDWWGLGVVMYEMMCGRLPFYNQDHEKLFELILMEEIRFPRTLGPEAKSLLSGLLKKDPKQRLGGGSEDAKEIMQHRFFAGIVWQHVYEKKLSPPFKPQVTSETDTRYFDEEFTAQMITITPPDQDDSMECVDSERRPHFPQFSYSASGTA

By IC50 is commonly meant the concentration at which inhibition is half-maximal. Turning to `Cn1c(-c2ccnc(Nc3cccc(O)c3)n2)nc2ccccc21`, the IC50 in experiment [1] is above 100 µM; in experiment [2], 5.5 µM; in experiment [3], 5.2 µM; in experiment [4] it was 3.2 µM; in experiment [5] it was 3.7 µM.
Regarding `Cn1c(-c2ccnc(Nc3ccc(O)c(Cl)c3)n2)nc2ccccc21`, the IC50 is above 100 µM in experiment [1]; 7 µM in experiment [2]; 10.4 µM in experiment [3]; 7.5 µM in experiment [4]; 6 µM in experiment [5].
Take `Cn1c(-c2ccnc(Nc3ccc(O)cc3)n2)nc2ccccc21`: the IC50 in experiment [1] was above 100 µM; in experiment [2], 11.1 µM; in experiment [3] it was 11.4 µM; in experiment [4], 9.2 µM; in experiment [5], 12 µM.
